From PubChem
NS3 helicase inh = blocks Hepatitis C virus NS3 helicase unwinding; actives 0.56% (n = 290,000); inhibition, % at 10.9 µM; NS3 helicase DNA unwinding, Cy5 molecular beacon fluorescence;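 active = inhibition above the mean of all tested compounds plus 3 SD, set per campaign, cut at about 35% in these data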;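 note: 0% = DMSO wells and 100% = thioflavine S control wells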
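Test system: hepatitis C virus NS3 helicase domain fragment enzyme. Also added: annealed dual-labelled DNA beacon duplex, ATP-started. Timing: 60 min unwinding reaction at 25 °C after ATP addition. Technique: Cy5 fluorescence. Measure: % inhibition of unwinding.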
core dimer inh = blocks dimerization of HCV core protein; TR-FRET GST/Flag-core106 dimerization, 1536-well; inhibition, % at 5 µM; actives 0.33% (n = 300,000); AID 1899;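 active = inhibition above the mean of all tested compounds plus 3 SD, set per screening campaign, cut at about 45% in these data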
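System: GST-tagged and Flag-tagged HCV core protein residues 1-106 / Input: core106 proteins, GST 13.5 nM and Flag 17 nM / Buffer or medium: KF-containing HEPES buffer, pH 7.45, DTT, CHAPS, BSA / Probe or stimulus: Eu-anti-GST and XL665-anti-Flag labelled anti-tag antibodies / Schedule: 4 h, 22.5 °C incubation / Technique: TR-FRET 671 and 617 nm emission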
TAAR1 antag = antagonists of human TAAR1 | inhibition, % at 3 µM | Q96RJ0 | actives 1.5% (n = 360,000) | AID 624466 | CHO RD-HGA16 TAAR1, Fluo-8 calcium fluorescence, antagonist;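 active = inhibition above a per-plate cutoff, the mean inhibition of test compounds on that plate plus 3 SD, cut at about 49% in these data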;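 note: 0% = DMSO plus EC80 beta-PEA response and 100% = DMSO alone without agonist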
Target sequence (Q96RJ0 whole entry, looked up): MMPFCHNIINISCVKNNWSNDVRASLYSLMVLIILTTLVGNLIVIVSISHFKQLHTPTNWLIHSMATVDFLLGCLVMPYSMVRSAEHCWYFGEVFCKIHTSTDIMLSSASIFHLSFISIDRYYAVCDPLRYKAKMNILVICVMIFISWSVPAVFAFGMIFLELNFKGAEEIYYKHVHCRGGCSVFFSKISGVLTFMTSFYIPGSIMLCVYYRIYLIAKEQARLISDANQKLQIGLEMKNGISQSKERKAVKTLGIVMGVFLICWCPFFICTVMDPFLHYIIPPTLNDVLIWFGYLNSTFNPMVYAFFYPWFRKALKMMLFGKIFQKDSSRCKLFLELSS
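Test system: hTAAR1-expressing CHO RD-HGA16 cells, Gα16-coupled; Probe or stimulus: EC80 β-phenethylamine stimulus; Compound dosing: single nominal final test compound concentration of 3 µM; Timing: 140 s kinetic read after compound, 140 s after agonist; Signal: Fluo-8 calcium-sensitive fluorescence; Measure: % inhibition of agonist calcium response; Controls: DMSO and EC80 PEA controls.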
TAAR1 ag = human TAAR1 agonism; Q96RJ0; CHO RD-HGA16 TAAR1, Fluo-8 calcium fluorescence; vehicle wells 0%, saturating PEA agonist 100%; activation, % at 3 µM; actives 0.99% (n = 360,000); AID 624467;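 active = activation above the mean activation of all test compounds in the run plus 3 SD, cut at about 38% in these data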
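Test system: RD-HGA16 (CHO) cells co-expressing Gα16 and hTAAR1; dosing: one-point dosing at 3 µM (nominal); timing: 17-24 h seeding, 75 min 37 °C dye, 30 min RT; signal: kinetic Fluo-8 calcium fluorescence; read-out basis: % activation relative to PEA EC100 response; controls: DMSO and PEA EC100; replicates: n 1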
rCAG binder = binds r(CAG) RNA repeats; r(CAG) RNA repeat, TO-PRO-1 dye displacement fluorescence; inhibition, % at 3 µM; actives 1.3% (n = 370,000); AID 651821;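 active = inhibition above the plate cutoff, the mean of all test compounds on that plate plus 3 SD, cut at about 35% in these data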;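 note: 0% = DMSO alone and 100% = 100 µM mitoxantrone as full dye displacement; higher means more dye released from RNA so lower well fluorescence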
NS3 hel confirm = confirmation of Hepatitis C virus NS3 helicase inhibitors; shares compounds with NS3 helicase inh; NS3 helicase DNA unwinding, Cy5 molecular beacon fluorescence; inhibition, % at 10.9 µM; actives 31% (n = 1,600); AID 1943;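 active = inhibition above the mean of all tested compounds plus 3 SD, cutoff set per campaign, cut at about 36% in these data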
FID counter trip = displaces DNA intercalator in HCV helicase counter-screen; shares compounds with NS3 helicase inh; DNA fluorescent intercalator displacement, fluorescence; inhibition, % at 7.9 µM; actives 4% (n = 1,600); AID 1945; in the data active = inhibition above about 37%;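 note: 0% = vehicle and 100% = reference compound; higher means more displacement of ethidium bromide from the DNA hairpin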
The depositor's hits bear a star; . = no result shown. A selection: hits, their analogues and other compounds. The true share with any hit is near 3.7%.

SMILES	NS3 helicase inh	core dimer inh	TAAR1 antag	TAAR1 ag	rCAG binder	NS3 hel confirm	FID counter trip
COC(=O)N[C@H](C(=O)N[C@@H](Cc1ccccc1)[C@@H](O)CN(Cc1ccc(-c2ccccn2)cc1)NC(=O)[C@@H](NC(=O)OC)C(C)(C)C)C(C)(C)C	.	.	.	.	3.4	.	.
CCC(=O)N1CCc2cc(Br)c(S(=O)(=O)NCCCN(C)Cc3ccccc3)cc21	.	.	.	.	7.3	.	.
Cc1ccc(C(=O)N/N=C/c2ccc(-c3ccc(Br)cc3[N+](=O)[O-])o2)o1	48.1*	24.6	13.8	1.1	17.5	2.4	8.9
CC1CC/C(=C\c2ccc3c(c2)OCO3)C(=O)/C1=C/c1ccc2c(c1)OCO2 (configuration not stated)	37.6*	9.3	-14.6	2.3	7.5	-8.0	0.7
CCCOC(=O)/C(=C\c1ccc([N+](=O)[O-])o1)NC(=O)c1ccccc1	38.2*	-6.4	9.9	7.7	0.5	-16.2	-4.2
O=C(c1cnc(N2CCN(c3ccccn3)CC2)c2ccccc12)N1CCN(c2cccc(Cl)c2)CC1	4.0	23.7	59.9*	10.8	5.7	.	.
O=C(NCCc1ccccc1)OCc1cn(-c2ccccc2Cl)nn1	.	.	.	.	3.4	.	.
O=C(c1ccc(Cn2c(=S)[nH]c3ccc(N4CCOCC4)cc3c2=O)cc1)N1CCN(c2ccc(F)cc2)CC1	-3.5	24.3	-20.9	-0.3	12.1	.	.
O=C(CCc1ccccc1)N[C@H]1[C@H](O)CCC[C@]12C(=O)N(Cc1ccccc1)c1ccccc12	.	.	.	.	2.1	.	.
COC(=O)[C@H](C(C)C)N(CCc1cn(Cc2ccc(C)cc2)nn1)S(=O)(=O)c1ccccc1Br	.	.	.	.	4.0	.	.
CCCOc1ccc(/C=C/C(=O)NC2CCCCC2)cc1	-8.5	-2.8	-7.2	-2.1	-8.3	.	.
Cc1ccc(-c2cnc3c(Nc4cccc(OC(F)(F)C(F)F)c4)nccn23)cc1	.	.	13.4	0.2	2.8	.	.
CCN(CC)c1ccc2c(-c3ccc(S(=O)(=O)O)cc3S(=O)(=O)[O-])c3ccc(=[N+](CC)CC)cc-3oc2c1	51.3*	67.8*	.	.	.	84.4*	.
COC(=O)[C@]12C[C@H](CC(=O)NCc3ccccc3)C(=O)N(Cc3ccc(Cl)cc3Cl)C1=C[C@H](C(C)(C)C)O[C@@H]2C	.	.	.	.	2.8	.	.
COc1ccc2nc(SCC(=O)Nc3ccc(S(=O)(=O)N4CCCC4)cc3)c(C#N)cc2c1	-16.0	-32.1	17.1	12.8	23.3	.	.
C#CCOc1ccc(/C=C2/C(=O)N(c3cccc(C(=O)O)c3)N=C2C)cc1OC	39.8*	6.9	1.3	-1.1	7.4	8.1	11.9
CC(C)(C)C(=O)Nc1scc(-c2ccc(-c3ccccc3)cc2)c1C(=O)O	19.2	4.3	-1.9	3.9	34.4	.	.
CCCCC1(C)OC(=O)C(=Cc2ccc(-c3ccc(Cl)c(C(=O)O)c3)o2)C(=O)O1 (configuration not stated)	67.2*	6.8	-9.6	0.7	1.6	76.7*	-8.9
Cc1ccc(NC(=O)Cn2nnc(-c3ccccc3F)n2)cc1C	.	.	.	.	4.6	.	.
CCOC(=O)C(Cc1ccc(NC(=O)/C(=C/c2ccc(OC(C)=O)cc2)NC(C)=O)cc1)N1C(=O)c2ccccc2C1=O (configuration not stated)	-16.5	5.0	48.8*	11.0	-1.0	.	.
CCc1ccc(NC(=O)Nc2cccs2)cc1	43.9*	6.5	17.6	8.5	18.7	-15.5	12.2
Cc1ccc(CSCC2Nc3ccc(C(=O)N4CCN(c5cccc(C)c5)C(C)C4)cc3NC2=O)cc1 (configuration not stated)	38.0*	70.8*	.	.	.	-8.5	-36.2
CC(CCc1ccc(O)cc1)NCCC(c1ccccc1)c1ccccc1 (configuration not stated)	-53.5	-3.2	47.7	35.7	8.5	.	.
CC1Nc2ncnc(N3CCOCC3)c2N(Cc2ccccc2)C1=O (configuration not stated)	.	-1.4	16.9	7.5	9.0	.	.
Cc1ccc(Nc2nc(C)c(CCC(C)C)c(=O)[nH]2)cc1	6.3	0.5	14.4	1.8	25.1	.	.
